The target in data set [1] is T1, Enoyl-[acyl-carrier-protein] reductase [NADH] (Mycobacterium tuberculosis) (UniProt P9WGR1).
T1 sequence (whole entry): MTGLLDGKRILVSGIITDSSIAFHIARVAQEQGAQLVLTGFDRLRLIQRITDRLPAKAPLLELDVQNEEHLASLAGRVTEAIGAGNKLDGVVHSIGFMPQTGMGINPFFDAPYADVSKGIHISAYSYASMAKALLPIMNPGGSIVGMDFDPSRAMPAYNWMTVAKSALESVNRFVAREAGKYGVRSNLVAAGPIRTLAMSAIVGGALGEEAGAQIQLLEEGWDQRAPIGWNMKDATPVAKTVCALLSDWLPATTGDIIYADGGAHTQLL
Put plainly: Time dependent inhibition of Mycobacterium tuberculosis InhA.

Data set [2] concerns the target T2, Enoyl-[acyl-carrier-protein] reductase [NADH] (Mycobacterium tuberculosis, UniProt P9WGR1).
T2 sequence (P9WGR1 whole entry): T1 sequence (whole entry)
The data set can be described thus: Noncompetitive inhibition of Mycobacterium tuberculosis InhA using DD-CoA as substrate assessed as inhibition constant for enzyme-substrate-inhibitor ternary complex in presence of varying concentrations of NADH by double reciprocal plot analysis.

Data set [3] addresses T2, Enoyl-[acyl-carrier-protein] reductase [NADH]. Put plainly: Competitive inhibition of Mycobacterium tuberculosis InhA using varying concentrations of DD-CoA as substrate assessed as inhibition constant for enzyme-inhibitor binary complex in presence of NADH by Lineweaver-Burk plot analysis. An outline of the steps:
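Steady-state kinetics with recombinant MtInhA in 100 mM Pipes pH 7.0 at 25 °C. NADH fixed at 60 μM, DD-CoA varied 15–135 μM, inhibitor at fixed-varied levels of 0.2–4 μM. Kis is fitted to the competitive inhibition equation.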

Data set [4] can be described thus: Cytotoxicity against African green monkey Vero cells assessed as reduction in cell viability incubated for 72 hrs by MTT assay. Type of data set: toxicity, cell-based. The settings on record: chlorocebus sabaeus. The procedure, abridged:
(§1)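 Cells grown in DMEM with 10% FBS. HepG2 seeded at 4 × 10³ and Vero at 2 × 10³ cells/well, 24 h before dosing. Compounds at 1, 5 and 20 μM in 1% DMSO for 72 h at 37 °C, 5% CO2. MTT readout: 5 mg/mL reagent for 4 h, absorbance at 595 nm. Neutral red readout: 25 μg/mL dye for 3 h, then acid-ethanol desorb. Viability is expressed relative to 1% DMSO controls.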

Data set [5] in a line: Cytotoxicity against African green monkey Vero cells assessed as reduction in cell viability incubated for 72 hrs by neutral red uptake assay. Type of data set: toxicity, cell-based. The settings on record: chlorocebus sabaeus. An outline of the steps:
as §1

The nature of data set [6]: Selectivity index, ratio of CC50 for African green monkey Vero cells by MTT assay to MIC for pan-sensitive Mycobacterium tuberculosis H37Rv ATCC 27294. Format: toxicity, cell-based. The settings on record: read-out: Selectivity Index. Background: Tetrazolium dyes change colour on reduction, which living cells bring about.
The test system of the next data set is Klebsiella pneumoniae. The data set can be described thus: Antibacterial activity against multidrug-resistant Klebsiella pneumoniae clinical isolates assessed as inhibition of bacterial growth at 20 uM by broth microdilution method. Format: functional, organism-based. The procedure, abridged: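 Broth microdilution in triplicate against a small bacterial panel, with compounds tested at 20 μM for growth inhibition.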
In general terms: Dilution methods test growth across graded concentrations, often in twofold steps.

Data set [7] can be described thus: Chemical stability in 0.1 M HCl solution at pH 1.2 assessed as parent compound remaining at 1 to 10 uM measured after 24 hrs by HPLC-EM/MS analysis. Type of data set: physicochemical. The settings on record: dose 1-10 µM, read-out: Stability. The procedure, abridged:
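Compounds at 1–10 μM incubated 24 h at 37 °C in three media: pH 1.2 (0.1 M HCl), pH 7.4 (PBS) and pH 9.1 (0.1 M NH4HCO3). Remaining parent compound quantified afterward.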

Data set [8] in a line: Solubility of compound in PBS at pH 7.4 at 1 mg incubated for 4 hrs under shaking conditions by liquid chromotography. Format: physicochemical. An outline of the steps: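 1 mg of compound was added to 1 mL of PBS pH 7.4 or 0.1 M HCl, in triplicate. Suspensions were vortexed 1 min, shaken 4 h at 25 °C, then centrifuged 13000 rpm for 15 min at 25 °C. Supernatant was quantified by reverse-phase UHPLC (UV 260–280 nm) against a single-point calibration of compound in DMSO.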

The nature of data set [9]: Permeability of compound at 10 uM measured after 5 hrs by PAMPA assay. Particulars: read-out: permeability. Format: ADME. An outline of the steps: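 PAMPA: compounds at 10 μM in 2% DMSO added to a pH 7.4 donor phase, 5 h at room temperature. Receptor-side concentration (pH 7.4) measured to derive permeation rate. Alprenolol is the analytical control.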
Background: In PAMPA a lipid-coated filter parts donor from acceptor wells.

In data set [10] the test system is Mycobacterium tuberculosis. Put plainly: Antibacterial activity against Mycobacterium tuberculosis H37Rv ATCC 27294 infected in mouse RAW264.7 cells assessed as reduction in colony forming units at 5 uM measured after 5 days (reference value: 4.19 +/- 0.41). Format: functional. Particulars: time 5 day.
Data set [11] in a line: Genotoxicity in human HepG2 cells assessed as induction of DNA damage at 1 to 5 uM incubated for 24 hrs by alkaline comet assay. Format: toxicity, cell-based. The settings on record: hepg2, 24 h, dose 1-5 µM. The procedure, abridged: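 Alkaline comet assay in HepG2 cells seeded at 8 × 10⁴ cells/well. Exposure to 1 or 5 μM for 24 h. Lysis 48 h, alkali unwinding (300 mM NaOH, pH >13) 20 min at 4 °C, electrophoresis 20 min at 25 V, silver staining.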

The target of data set [12] is T1, Enoyl-[acyl-carrier-protein] reductase [NADH] (Mycobacterium tuberculosis). The data set can be described thus: Binding affinity to Mycobacterium tuberculosis InhA assessed as change in entropy at 250 uM in presence of NADH by fluorescence spectroscopy.
Data set [13] can be described thus: Toxicity in mouse assessed as effect on spleen weight at 300 mg/kg administered as single dose and measured for 14 days. Format: organism-based. Particulars: in vivo, 336 h, time 14 day. The procedure, abridged: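 Acute oral toxicity study. At day 14 the animals were euthanized, and kidneys, liver and spleen were weighed and inspected macroscopically.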
Data set [14] is described as follows: Toxicity in mouse assessed as effect on lung weight at 300 mg/kg administered as single dose and measured for 14 days. Particulars: in vivo, 336 h, time 14 day. Type of data set: organism-based.
The test system of data set [15] is Mycobacterium tuberculosis. The data set can be described thus: Bacteriostatic activity in Mycobacterium tuberculosis H37Rv ATCC 27294 infected in CF-1 mouse assessed as reduction in bacterial growth in lungs at 300 to 450 uM/kg, po administered daily for 14 days starting from 7 days post infection. Type of data set: functional, organism-based. The settings on record: dose 300-450 µM/Kg, time 14.0 day. The procedure, abridged: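 Mice treated by gavage from 7 days post-infection for 14 days, daily, at 300 or 450 μM/kg. Lungs and spleen homogenized in saline and plated for CFU. Comparisons are against vehicle and early-control groups.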

Data set [16] can be described thus: Toxicity in CF-1 mouse assessed as reduction in body weight at 300 to 450 uM/kg, po administered daily for 14 days. Format: organism-based. Particulars: in vivo, 336 h, dose 300-450 µM/Kg, time 14 day. An outline of the steps: (§2)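 Mice were infected with M. tuberculosis H37Rv. From 7 days after infection, test and reference drugs were given daily by oral gavage for 14 days, with a vehicle-only group. Body weight was followed over the course of the experiment.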

Data set [17] can be described thus: Toxicity in CF-1 mouse assessed as reduction in body weight at 150 uM/kg, po administered daily for 14 days. The settings on record: in vivo, 336 h, time 14 day. Format: organism-based. An outline of the steps: as §2
For data set [18], the target named is T2, Enoyl-[acyl-carrier-protein] reductase [NADH]. The data set can be described thus: Binding affinity to Mycobacterium tuberculosis InhA assessed as dissociation constant at 250 uM at 15 degreeC in presence of NADH by fluorescence spectroscopy. The procedure, abridged:
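Titration of pre-formed MtInhA:NADH complex (2 mL of 3 μM enzyme with 20 μM NADH), adding microliter aliquots of 250 μM ligand stock with dilution kept ≤1%. Intrinsic fluorescence read at 295 nm excitation, 310–500 nm emission. Temperatures 15, 20, 25 and 30 °C. KD is fitted to a hyperbolic isotherm. ΔH°, ΔS° and ΔG° come from van't Hoff analysis of KD across temperatures.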

In brackets after ≈: the same amount, converted by molar mass. Activity calls are given as the source filed them. No cut-off for these calls is given here.

What is called Ki is the dissociation constant of the complex between target and ligand, obtained from inhibition or displacement. As usually defined, the CC50 is the concentration giving 50% cytotoxicity. One may read the solubility (thermodynamic) as the concentration in solution at equilibrium with solid. Take `Cc1cc(Nc2ccc(N3CCCCC3)cc2)c2cc(Cl)ccc2n1`: in data set [1], the TDI entry is “inactive”. Moreover, the Ki in data set [2] is 460 nM; in data set [3], 1330 nM. Besides, the 50% cytotoxic concentration (CC50) at 72 h in data set [4] came out at 19200 nM; in [5], 11700 nM. In data set [6], the selectivity ratio turned out to be 21.3. Besides, the outcome in the data set with Klebsiella pneumoniae was inactive. For the same compound, the remaining at 24 h, up to 10 µM in [7] was found to be 98.6%. For the same compound, the solubility (thermodynamic) at 4 h in [8] is 18.6 µM (≈ 6.54 µg/mL). For the same compound, the Papp at 5 h, 10 µM in data set [9] worked out at 11.5 ×10⁻⁶ cm/s. Also, the Activity is listed as 2.39 log10CFU in data set [10] and “Non-Toxic” in data set [11]. Further, the deltaS in data set [12] is -49.8 cal/mol/K.

The Kd is the free concentration of one partner at which half of the binding sites on the other are occupied at equilibrium, for simple one-to-one binding. As for `Cc1cc(Nc2ccc(N3CCCCC3)cc2)c2cc(Br)ccc2n1`, the TDI entry in data set [1] was “inactive”. The Ki in data set [2] worked out at 150 nM; in [3], 140 nM. For the same compound, the CC50 at 72 h was greater than 20000 nM in data set [4] and 12200 nM in data set [5]. Besides, the selectivity ratio in [6] is greater than 50. In the data set on Klebsiella pneumoniae, the result was inactive. Further, the remaining at 24 h, up to 10 µM in data set [7] stood at 94.6%. Besides, the solubility (thermodynamic) at 4 h in data set [8] was determined as 3.9 µM (≈ 1.55 µg/mL). Besides, the Papp at 5 h, 10 µM in data set [9] turned out to be 3.16 ×10⁻⁶ cm/s. Also, the Activity is listed as 2.74 log10CFU in data set [10]; “Non-Toxic” in data set [11]; “Non-Toxic” in data set [13]; “Non-Toxic” in [14]; “Non-Toxic” in data set [16]; “Non-Toxic” in data set [17]. For the same compound, the result in data set [15] was Active. Moreover, the deltaS in [12] was -33.4 cal/mol/K. The Kd in [18] is 280 nM.

The values above are taken from ChEMBL document CHEMBL5385869, “Novel 4-aminoquinolines: Synthesis, inhibition of the Mycobacterium tuberculosis enoyl-acyl carrier protein reductase, antitubercular activity, SAR, and preclinical evaluation” (Eur J Med Chem, 2023).
